# Results from different studies.
# Protocols differ between the studies behind these lines.
# Observed: binding
# Tumor necrosis factor receptor superfamily member 9: Tumor necrosis factor receptor superfamily member 9 (Homo sapiens, UniProt Q07011)
# MET: Hepatocyte growth factor receptor (MET, Homo sapiens, UniProt P08581)
Structure (SMILES),target,test,conditions,Kd [µM]
CCCC[C@@H]1NC(=O)[C@H](Cc2ccc(O)cc2)NC(=O)[C@@H]2CCCN2C(=O)[C@H](CC(=O)O)NC(=O)[C@H](C)NC(=O)[C@H](Cc2ccccc2)NC(=O)[C@@H]2CSCCC(=O)N3CN(CN(C3)C(=O)CCSC[C@H](NC(C)=O)C(=O)N[C@@H](CC(C)(C)C)C(=O)N3CCC[C@H]3C(=O)N[C@@H](CCC(=O)O)C(=O)N[C@H](CCCCNC(=O)CCc3cn(CCOCCOCCOCCOCCOCCC(=O)N[C@H]4CSCCC(=O)N5CN6CN(C5)C(=O)CCSC[C@H](NC(=O)[C@@H](CC(=O)O)NC(=O)[C@H](Cc5cccc7ccccc57)NC(=O)[C@@H]5CCCN5C4=O)C(=O)N[C@@H](CCSC)C(=O)N[C@@H](CCCCNC(=N)N)C(=O)N[C@@H](CC(=O)O)C(=O)N[C@@H](Cc4c[nH]c5ccccc45)C(=O)N[C@@H](CO)C(=O)N[C@@H]([C@@H](C)O)C(=O)N4CCC[C@H]4C(=O)N4C[C@H](O)C[C@H]4C(=O)N[C@@H](Cc4c[nH]c5ccccc45)C(=O)N[C@H](C(N)=O)CSCCC6=O)nn3)C(=O)N3CCC[C@H]3C(=O)N[C@@H](Cc3ccc(O)cc3)C(=O)N2)C(=O)CCSCCNC1=O,Tumor necrosis factor receptor superfamily member 9,SPR,,0.03
CC[C@H](C)[C@H](NC(=O)[C@H](CCC(=O)O)NC(=O)[C@H](CCC(=O)O)NC(=O)[C@H](CCC(N)=O)NC(=O)[C@@H](NC(=O)[C@@H](N)CC(=O)O)[C@@H](C)CC)C(=O)N[C@@H](CC(C)C)C(=O)N[C@@H](CO)C(=O)NCC(=O)N[C@@H](CCCCN)C(=O)N[C@@H](CO)C(=O)O,"Ubiquitin carboxyl-terminal hydrolase 7 (USP7, Homo sapiens, UniProt Q93009)",ITC,pH 8,424
CCCN1CCc2cc(OC)cc3c2[C@H]1Cc1ccc(O)c(O)c1-3,"D(2) dopamine receptor (Drd2, Rattus norvegicus, UniProt P61169)",radioligand,cell membranes,0.00221
CCCC[C@@H]1NC(=O)[C@H](Cc2ccc(O)cc2)NC(=O)[C@@H]2CCCN2C(=O)[C@H](CC(=O)O)NC(=O)[C@H](C)NC(=O)[C@H](Cc2ccccc2)NC(=O)[C@@H]2CSCCC(=O)N3CN(CN(C3)C(=O)CCSC[C@@H](C(N)=O)NC1=O)C(=O)CCSCCC(=O)N[C@@H](CC(C)(C)C)C(=O)N1CCC[C@H]1C(=O)N[C@@H](CCC(=O)O)C(=O)N[C@H](CCCCNC(=O)CCc1cn(CCOCCOCCOCCOCCOCCC(=O)N[C@H]3CSCCC(=O)N4CN5CN(C4)C(=O)CCSC[C@H](NC(=O)[C@@H](CC(=O)O)NC(=O)[C@H](Cc4cccc6ccccc46)NC(=O)[C@@H]4CCCN4C3=O)C(=O)N[C@@H](CCSC)C(=O)N[C@@H](CCCCNC(=N)N)C(=O)N[C@@H](CC(=O)O)C(=O)N[C@@H](Cc3c[nH]c4ccccc34)C(=O)N[C@@H](CO)C(=O)N[C@@H]([C@@H](C)O)C(=O)N3CCC[C@H]3C(=O)N3C[C@H](O)C[C@H]3C(=O)N[C@@H](Cc3c[nH]c4ccccc34)C(=O)N[C@H](C(N)=O)CSCCC5=O)nn1)C(=O)N1CCC[C@H]1C(=O)N[C@@H](Cc1ccc(O)cc1)C(=O)N2,Tumor necrosis factor receptor superfamily member 9,SPR,,0.012
CC(c1ccccc1Cl)n1cc(-c2cc(F)cc(F)c2)c(=O)[nH]c1=O (stereo not shown),MET,,,39.8
CCCC[C@@H]1NC(=O)[C@H](Cc2ccc(O)cc2)NC(=O)[C@@H]2CCCN2C(=O)[C@H](CC(=O)O)NC(=O)[C@H](C)NC(=O)[C@H](Cc2ccccc2)NC(=O)[C@@H]2CSCCC(=O)N3CN(CN(C3)C(=O)CCSC[C@@H](C(=O)N[C@@H](C)C(N)=O)NC1=O)C(=O)CCSC[C@H](NC(C)=O)C(=O)N[C@@H](CC(C)(C)C)C(=O)N1CCC[C@H]1C(=O)N[C@@H](CCC(=O)O)C(=O)N[C@H](CCCCNC(=O)CCc1cn(CCOCCOCCOCCOCCOCCC(=O)NCCCC[C@H]3NC(=O)[C@H](Cc4cccc5ccccc45)NC(=O)[C@@H]4CCCN4C(=O)[C@@H](NC(C)=O)CSCCC(=O)N4CN5CN(C4)C(=O)CCSC[C@H](NC3=O)C(=O)N[C@@H](CCSC)C(=O)N[C@@H](CCCCNC(=N)N)C(=O)N[C@@H](CC(=O)O)C(=O)N[C@@H](Cc3c[nH]c4ccccc34)C(=O)N[C@@H](CO)C(=O)N[C@@H]([C@@H](C)O)C(=O)N3CCC[C@H]3C(=O)N3C[C@H](O)C[C@H]3C(=O)N[C@@H](Cc3c[nH]c4ccccc34)C(=O)N[C@H](C(N)=O)CSCCC5=O)nn1)C(=O)N1CCC[C@H]1C(=O)N[C@@H](Cc1ccc(O)cc1)C(=O)N2,Tumor necrosis factor receptor superfamily member 9,SPR,,0.0043
CC(c1ccccc1)n1cc(-c2c(F)ccc3cn[nH]c23)c(=O)[nH]c1=O (stereo not shown),MET,,,0.398
OC[C@H]1OC(O)[C@H](O)[C@@H](O)[C@@H]1O (stereo partly shown),"Hexokinase-4 (GCK, Homo sapiens, UniProt P35557)",stopped-flow,,5000
CC(c1ccccc1)n1cc(-c2ccccn2)c(=O)[nH]c1=O (stereo not shown),MET,,,5.01
CCCCC/C=C\C/C=C\C/C=C\C/C=C\CCCC(=O)O,"Nuclear receptor subfamily 4 group A member 2 (Homo sapiens, UniProt P43354)",fluorescence,,58
